The test system of one test is BRCA1-deficient cells. The following applies: read-out: IC50 in BRCA1-deficient cells; cited from earlier work.
In a further test the test system is Brca1^cc/cc MEFs. The test can be described thus: Colony survival assay, Brca1 cc/cc MEFs. The test is classed as cell-based, mouse. The following applies: vs Brca1-WT MEFs.
In a further test the target is Polθ-hel (Homo sapiens, UniProt O75417). The following applies: cited from earlier work.
Test [1] relates to DLD1 BRCA2-KO (BRCA2 -/-, null) cells. Briefly: Colony survival assay, DLD1 BRCA2-KO. The test is classed as cell-based. The following applies: DLD1 isogenic pair, vs BRCA2-WT. The method in brief: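 Isogenic pairs (DLD1 in RPMI; HCT 116 in DMEM; each with 10% FBS, glutamine, non-essential amino acids) seeded in 24-well plates: 800 cells/well for BRCA-null and 200 cells/well for wild-type. Test compound exposure with medium changed every 2–3 days for 10–12 days. Fixed in water:ethanol:acetic acid 5:4:1, stained with 0.5% crystal violet for 2 h, colonies counted manually. Mean ± S.E.M.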

The test system of a further test is Brca1^Δ11;Δ11 MEFs. The following applies: cited from earlier work.

The term IC50 denotes the midpoint of a concentration-inhibition curve.

Chain of Polθ-hel (O75417 1-894): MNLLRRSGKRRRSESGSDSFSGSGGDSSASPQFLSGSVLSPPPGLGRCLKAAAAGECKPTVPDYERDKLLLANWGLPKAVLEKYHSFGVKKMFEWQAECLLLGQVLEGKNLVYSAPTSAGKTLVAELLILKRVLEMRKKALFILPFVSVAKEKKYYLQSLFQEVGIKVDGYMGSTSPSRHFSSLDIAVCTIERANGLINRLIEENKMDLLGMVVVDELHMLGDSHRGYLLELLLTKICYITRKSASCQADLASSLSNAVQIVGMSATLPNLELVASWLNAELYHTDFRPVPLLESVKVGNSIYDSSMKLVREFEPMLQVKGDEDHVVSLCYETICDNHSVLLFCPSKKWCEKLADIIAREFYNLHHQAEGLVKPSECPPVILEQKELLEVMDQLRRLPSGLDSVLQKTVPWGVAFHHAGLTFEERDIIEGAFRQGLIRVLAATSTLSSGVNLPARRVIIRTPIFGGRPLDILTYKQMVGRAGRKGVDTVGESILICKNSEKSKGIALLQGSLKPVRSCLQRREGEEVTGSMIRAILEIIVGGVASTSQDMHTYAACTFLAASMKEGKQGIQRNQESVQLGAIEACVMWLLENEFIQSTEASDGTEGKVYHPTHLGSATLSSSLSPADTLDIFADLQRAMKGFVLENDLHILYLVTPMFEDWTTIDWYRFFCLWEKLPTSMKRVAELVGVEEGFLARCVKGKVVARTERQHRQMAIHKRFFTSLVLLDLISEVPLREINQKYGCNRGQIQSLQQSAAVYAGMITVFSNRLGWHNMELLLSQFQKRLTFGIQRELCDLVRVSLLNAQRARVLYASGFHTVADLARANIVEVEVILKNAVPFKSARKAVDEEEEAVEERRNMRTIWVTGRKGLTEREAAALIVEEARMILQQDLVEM

Turning to `CO[C@@H]1[C@@H](OC(N)=O)[C@@H](O)[C@H](Oc2ccc3c(O)c(NC(=O)c4ccc(O)c(CC=C(C)C)c4)c(=O)oc3c2C)OC1(C)C` [Novobiocin], the concentration for half-maximal inhibition (IC50) in the test with BRCA1-deficient cells was 50 to 100 µM. Besides, the “colony survival, killing of Brca1 cc/cc MEFs” value in the test with Brca1^cc/cc MEFs was “no preferential killing of these cells up to 10 μM”. Moreover, the “inhibition of Polθ-hel ssDNA binding” value at Polθ-hel is given as “inhibits Polθ-hel ssDNA binding”. The “colony survival, killing of BRCA2-KO cells” value in test [1] is listed as “selective killing of BRCA2-KO cells at significantly higher concentrations”.
Regarding `Cc1cccc(N(C)C(=O)[C@@H]2[C@H](O)CCN2c2nc(C)cc(C(F)(F)F)c2C#N)c1` [ART558], the “activity against Brca1 Δ11 MEFs” value in the test on Brca1^Δ11;Δ11 MEFs is on record as “relatively modest activity”.

The values above are taken from paper PMC11324745 (Nature Communications, 2024).
